# NR2E3 ag-1: inhibitors of NR2E3-RetCOR corepressor binding, primary screen, NR2E3 agonist project, biochemical, TR-FRET, GST-NR2E3, biotin-RetCOR; inhibition of corepressor binding, % at 4.78 µM; 1536-well; Photoreceptor-specific nuclear receptor (Homo sapiens), Q9Y5X4; 0.12% of 320,000 active;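 active = percent inhibition above the cutoff of mean plus 3 SD of all tested compounds, set per screening campaign, cut at about 20% in these data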;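 also: 0% = DMSO wells and 100% = biotin wells as full block of FRET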
# Target sequence (Q9Y5X4 whole entry, looked up): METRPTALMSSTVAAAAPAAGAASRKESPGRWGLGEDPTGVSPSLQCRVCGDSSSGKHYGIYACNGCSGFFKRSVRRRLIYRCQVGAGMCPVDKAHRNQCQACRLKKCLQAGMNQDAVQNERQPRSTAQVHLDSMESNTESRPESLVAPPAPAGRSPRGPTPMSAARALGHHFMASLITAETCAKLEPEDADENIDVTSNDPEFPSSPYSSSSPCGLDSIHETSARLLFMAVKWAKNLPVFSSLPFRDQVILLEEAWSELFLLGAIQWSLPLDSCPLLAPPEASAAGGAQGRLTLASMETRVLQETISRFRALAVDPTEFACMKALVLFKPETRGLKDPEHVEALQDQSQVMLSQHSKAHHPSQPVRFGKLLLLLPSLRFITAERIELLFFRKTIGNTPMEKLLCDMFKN
#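 Material: NR2E3–RetCOR corepressor complex | Quantity: 1.35 nM GST-tagged NR2E3 final | Schedule: 5 h at 4 °C | Replication: Singlicate compound wells | Reagent: RetCOR corepressor, biotinylated, 7 nM | Controls: Biotin wells as high control, 0.6% DMSO wells as low control | Signal: TR-FRET, Eu(K)-anti-GST donor, streptavidin-D2 acceptor, ex 340, em 617/671 nm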
# V-ATPase pHluor: regulators of yeast V-ATPase proton pumping, primary screen, pHLuorin cytosolic pH fluorescence; response, % at 10 µM; 0.37% of 350,000 active; S. cerevisiae; in the data active = response mostly above about 7.3%, no sharp cut-off; inactive = mostly below about 5.4%; also: actives read high
# Env fusion inh: inhibitors of HIV-1 Env-driven cell-cell fusion, primary screen, HeLa-JRFL effector, CEM21 target cells, luciferase; inhibition, % at 12.3 µM; 1.1% of 360,000 active; AID 651610, 2012;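 active = mean replicate inhibition score of at least 50 and every replicate individually at or above 50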;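 also: 0% = plate neutral controls and 100% = maraviroc near 300 nM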
# FXN GAA850 act: FXN promoter activators, primary screen, cell-based, luciferase luminescence, HEK293 lucGAA850; HEK293 lucGAA850 FXN promoter luciferase reporter, 24 h; percent of 10 µM SAHA response; activation, % at 6 µM; 0.56% of 360,000 active;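 active = activation above the average of all compounds screened plus 3 SD, cutoff fixed separately per campaign, cut at about 7.5% in these data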;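 also: 0% = DMSO wells and 100% = 10 µM SAHA wells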
# GalR3 antag: GalR3 antagonists in HEK293 cells, primary screen, cell-based, fluorescence readout. Galanin receptor type 3 (Homo sapiens), O60755. 0.44% of 360,000 active. HEK293 GalR3-CNG cAMP membrane potential fluorescence; galR3 body fused to GalR1 C-terminus. AID 651719, 2012. inhibition, % at 3 µM;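 active = inhibition above the screen-wide average plus 3 SD, cut at about 13% in these data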;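 also: forskolin and galanin both at EC90 stimulate the cells; cAMP rise reported by CNG channel membrane potential dye signal; 0% = forskolin plus galanin with DMSO and 100% = forskolin alone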
# NR2E3 ag-2: NR2E3 agonists in two-hybrid cells, primary screen, cell-based, luminescence, CHO-S, Gal4-NCOR/VP16-NR2E3. 0.35% of 360,000 active. luciferase. Photoreceptor-specific nuclear receptor (Homo sapiens), Q9Y5X4. inhibition of corepressor binding, % at 3.98 µM;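 active = inhibition above the mean of all tested compounds plus 3 SD, cut at about 70% in these data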;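 also: 0% = DMSO with NR2E3 transfected cells and 100% = cells lacking NR2E3 construct; higher means lower luciferase signal from less NR2E3 corepressor binding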
# GalR3 antag conf: GalR3 antagonist hit confirmation, cell-based, fluorescence, triplicate. shares compounds with GalR3 antag. HEK293 GalR3 CNG cAMP biosensor, membrane potential fluorescence; galR3 fused to GalR1 carboxy tail; challenged with forskolin and galanin at EC90. inhibition, % at 3 µM. 59% of 1,600 active;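 active = inhibition above the primary screen's cutoff, the mean inhibition of all screened compounds plus 3 SD, cut at about 13% in these data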;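 also: 0% = forskolin plus galanin and 100% = forskolin alone with DMSO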
# CNG parental: nonspecific cAMP agonists in parental HEK-CNG cells, counter-screen for GalR3 antagonist project, cell-based, fluorescence, high throughput. shares compounds with GalR3 antag. HEK293-CNG parental cells, cAMP membrane potential fluorescence; normalised: DMSO wells 0%, forskolin wells 100%. activation, % at 3 µM. 10% of 1,600 active. AID 652268, 2013; in the data active = activation above about 1.3%
# The depositor's hits bear a star; / = no result shown; [ ] = dose if it differs, or a comment. Compounds with a hit are over-represented: about 2.2% of the library has one in this group of screens.
SMILES,NR2E3 ag-1,V-ATPase pHluor,Env fusion inh,FXN GAA850 act,GalR3 antag,NR2E3 ag-2,GalR3 antag conf,CNG parental
CCOc1ccc2[nH]c(SCC(=O)OC)c([N+](=O)[O-])c2c1,2,-3,19,0,20*,9,17*,-1
COc1ccc(CC(=O)OCc2cc3ccccc3[nH]c2=O)cc1,0,-1,/,0,/,-12,2,0
O=C(NC1CCN(Cc2ccccc2)CC1)c1ccc2c(c1)[nH]c(=O)n2Cc1ccc(F)cc1,3,-3,42,-2,55*,-27,59*,1
Cc1ccc(S(=O)(=O)N(C)C[C@H]2Oc3ccc(NC(=O)Nc4cccc5ccccc45)cc3CC(=O)N([C@@H](C)CO)C[C@H]2C)cc1,/,/,2[16.7 µM],/,/,/,/,/
CCCCCC(O)C=CC1C(O)CC(O)C1CC=CCCCC(=O)O (stereo not drawn),/,2,-12,6,96*,-19,95*,0
CNC(=S)N/N=C/c1ccc(OCC(=O)Nc2c(C)cc(C)cc2C)c(OC)c1,-2,4,15,2,19*,18,23*,0
COCCCn1c(=O)c2sccc2n2c(CCCC(=O)NCC3CCCO3)nnc12 (stereo not drawn),-2,1,-6,-1,14*,5,9,0
Cc1ccc(S(=O)(=O)Nc2ccc3c(c2)C(=O)N([C@@H](C)CO)C[C@H](C)[C@H](CN(C)S(=O)(=O)c2cccs2)OCCCC[C@H](C)O3)cc1,/,/,27[16.7 µM],/,/,/,/,/
O=C(C[C@@H]1C=C[C@H](NC(=O)c2ccccc2)[C@H](CO)O1)NCCc1ccncc1,/,/,9[16.7 µM],/,/,/,/,/
CC(C)SCCCOc1ccc(C(C)(C)C)cc1,-3,6,/,2,/,-30,4,0
COc1ccc(N(CC(=O)Nc2ccccc2C)S(=O)(=O)c2c(C)[nH]c(=O)[nH]c2=O)cc1,2,-1,0,1,14*,-12,-6,0
CCc1ccc([C@@H]2CC=C(C(=O)O)[C@H](c3ccc(C)cc3)N2S(=O)(=O)c2ccc(C)cc2)cc1,/,-2,-3,1,-5,46,/,/
CCCCc1c(C)nc(Nc2ccc(OC)cc2)[nH]c1=O,-6,4,-9,-1,28*,-40,-2,0
CO[C@H]1CN(C)C(=O)c2ccc(NS(C)(=O)=O)cc2OC[C@@H](C)N(C(=O)NC(C)C)C[C@@H]1C,/,/,-6[16.7 µM],/,/,/,/,/
O=C(Cc1ccncc1)NCC[C@@H]1CC[C@H](NC(=O)C2CCC2)[C@@H](CO)O1,/,/,22[16.7 µM],/,/,/,/,/
Cc1ccc(C(C(=O)NC2CCCCC2)N(C(=O)CCCC(=O)Nc2ccccn2)c2ccc3c(c2)OCCO3)cc1 (stereo not drawn),0,0,-17,0,-2,-11,/,/
CCCNC(=O)N1C[C@@H](C)[C@@H](OC)CN(C)C(=O)c2ccc(NS(C)(=O)=O)cc2OC[C@H]1C,/,/,-7[16.7 µM],/,/,/,/,/
COc1ccc(N(C(=O)CCl)C(C(=O)NCCc2ccccc2)c2cccs2)cc1Cl (stereo not drawn),-1,-4,42,-10,-6,27,/,/
CCOC(=O)c1c(C)[nH]c(C(=O)COC(=O)COc2ccccc2C=O)c1C,1,-1,/,2,14*,-13,0,0
Cc1onc(-c2ccccc2)c1-c1nc2ccccc2c(=O)o1,3,-7,-170,1,16*,-26,13*,2.0*
O=C(N/N=C/c1ccc(O)c(O)c1)N/N=C/c1ccc(O)c(O)c1,/,-2,-69,2,13*,-55,-1,0

# Screening data from PubChem.
